Shown are actives, neighbours in structure and some others; about 5.5% of the full set was active somewhere.
STAT1 activator – activators of IFN-gamma induced STAT1 signaling | NIH 3T3 STAT1-luciferase reporter, luminescence; 100% = IFN-gamma alone, no compound | 200,000 tested, 2.6% active | activation (% of control), % at 5.5 µM | AID 932;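 active means activation above the screen-wide mean activation plus 3 SD, cut at about 130% in these data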
Cl transport mod – KCC2 (human) Cl- transport modulation. Q9H2X9. AID 1456. B-score of Tl+ flux slope (higher = more flux/activation; lower = inhibition) at 10 µM. 190,000 tested, 2.2% active. KCC2 cells, thallium flux FluoZin-2 fluorescence;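 active means thallium flux slope and its plate-corrected score both differing from the plate sample mean at a set confidence after two filtering rounds, in either direction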;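 further: slope of fluorescence scaled to starting intensity during 10 to 20 s after thallium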
Target sequence (Q9H2X9 whole entry, looked up): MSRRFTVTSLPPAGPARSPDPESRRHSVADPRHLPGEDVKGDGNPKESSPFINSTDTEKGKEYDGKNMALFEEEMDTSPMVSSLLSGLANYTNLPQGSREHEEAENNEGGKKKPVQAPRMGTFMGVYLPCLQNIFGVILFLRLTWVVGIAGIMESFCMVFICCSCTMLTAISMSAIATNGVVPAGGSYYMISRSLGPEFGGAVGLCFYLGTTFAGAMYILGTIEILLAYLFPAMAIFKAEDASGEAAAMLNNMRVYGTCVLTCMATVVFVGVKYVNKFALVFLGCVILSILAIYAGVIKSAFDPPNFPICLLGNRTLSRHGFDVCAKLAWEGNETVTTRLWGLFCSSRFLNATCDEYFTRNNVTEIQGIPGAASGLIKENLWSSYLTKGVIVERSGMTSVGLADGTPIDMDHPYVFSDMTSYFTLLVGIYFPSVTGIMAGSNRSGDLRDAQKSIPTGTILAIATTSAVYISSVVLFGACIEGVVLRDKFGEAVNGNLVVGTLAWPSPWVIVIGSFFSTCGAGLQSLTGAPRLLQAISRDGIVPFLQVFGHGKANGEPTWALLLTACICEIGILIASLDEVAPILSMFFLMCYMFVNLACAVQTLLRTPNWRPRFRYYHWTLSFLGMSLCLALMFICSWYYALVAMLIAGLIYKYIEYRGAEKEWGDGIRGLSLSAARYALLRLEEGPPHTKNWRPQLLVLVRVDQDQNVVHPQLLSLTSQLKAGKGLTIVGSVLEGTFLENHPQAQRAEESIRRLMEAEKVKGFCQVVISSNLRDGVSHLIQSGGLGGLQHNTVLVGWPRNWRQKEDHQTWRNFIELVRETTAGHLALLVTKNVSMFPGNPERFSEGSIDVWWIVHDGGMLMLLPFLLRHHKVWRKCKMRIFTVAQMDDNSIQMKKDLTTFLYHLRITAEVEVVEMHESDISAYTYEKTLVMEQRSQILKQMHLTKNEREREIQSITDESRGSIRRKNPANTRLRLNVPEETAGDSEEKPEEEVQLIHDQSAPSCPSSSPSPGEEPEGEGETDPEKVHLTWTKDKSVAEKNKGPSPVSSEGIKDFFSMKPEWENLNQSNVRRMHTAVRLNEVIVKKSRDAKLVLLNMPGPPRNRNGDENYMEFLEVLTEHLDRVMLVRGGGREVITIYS
STAT3 act – activators of IL-6 induced STAT3 signaling; U3A cells, IL-6 STAT3-luciferase reporter, luminescence; 100% = signal with IL-6 EC80 alone; activation (% of control), % at 5.6 µM; 190,000 tested, 0.91% active;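 active means activation above the screen-wide mean of compound activation plus 3 SD, cut at about 130% in these data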
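Test system: Human STAT1-deficient U3A cells with stable STAT3-luciferase reporter | Also added: Interleukin-6, 33 ng/mL | Timing: Compound pre-incubation 1 h before IL-6, then 6 h stimulation at 37 °C | Technique: Luciferase reporter luminescence | Read-out: Percent of IL-6-only median luminescence | Benchmarks: IL-6-only wells as 100% reference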
HSV augment – increases HSV replication in cells | HSV replication augmentation in cells, fold increase | 220,000 tested, 0.005% active | maximum fold increase; in the data active means maximum fold increase above about 1.5; tested in PC3 cells
STAT1 inh – reduces IFN-gamma driven STAT1 reporter signal; inhibition, % at 5.5 µM; NIH 3T3 STAT1-luciferase reporter, luminescence; 200,000 tested, 0.35% active;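 active means inhibition above a set limit, the mean inhibition across all tested compounds plus 3 SD, cut at about 34% in these data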
STAT3 blocker – STAT3 signaling inhibition; inhibition, % at 5.5 µM; 190,000 tested, 0.89% active; U3A cells, IL-6 STAT3-luciferase reporter, luminescence; host cell line lacks STAT1; AID 862;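 active means inhibition above the mean inhibition across all screened compounds plus 3 SD, cut at about 44% in these data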
A number is an active result; - = inactive; ? = inconclusive; . = not tested or not shown.

SMILES | STAT1 activator | Cl transport mod | STAT3 act | HSV augment | STAT1 inh | STAT3 blocker
Cc1cccc(/C=N/n2c(C)cc(C)c(C#N)c2=O)c1 | - | - | - | - | - | -
Cc1cc(C)nc(NC(=O)c2c(-c3ccccc3Cl)noc2C)c1 | - | - | - | - | - | -
CCn1ccc(C(=O)Nc2ccccc2SC)n1 | 140.2 | - | - | - | - | -
CCn1c(C)nc2cc(C(=O)N/N=C/c3ccccc3C)ccc21 | 143 | . | - | - | - | -
CC(C)(C)C(=O)Nc1nc(NC(=O)C(C)(C)C)nc(-c2ccccc2Cl)n1 | . | - | . | - | . | .
O=C1CCCCC1C(=O)c1cn(-c2ccc(Cl)c(Cl)c2)nn1 (stereo unspecified) | 129.3 | - | - | - | - | -
COc1ccccc1CN(C)CC(=O)Nc1ccc(Cl)cc1F | - | - | - | - | - | -
CC(C)(C)C(=O)Nc1cc2nn(-c3ccccc3)nc2cc1Cl | - | - | - | - | 82.7 | 104.0
CCOC(=O)c1c(Nc2ccccc2OCCOC)n[nH]c1C | . | - | . | - | . | .
COc1ccc(/C=N/NC(=O)Nc2nonc2N)cc1 | 130.5 | - | - | - | - | -
CC(OC(=O)c1ccncc1)C(=O)Nc1cccc(Cl)c1 (stereo unspecified) | - | . | - | - | - | -
CCOC(=O)Cc1ccc(NC(=O)c2ccc(C(C)(C)C)cc2)cc1 | - | . | - | - | 38 | 96
N/C(=N\OC(=O)c1cccc2ccccc12)c1cccnc1 | - | - | 135.6 | - | - | -
Cc1cc(/C=C(\C#N)C(=O)Nc2ccccc2)c(C)n1-c1ccc(C(=O)O)cc1 | . | - | . | - | . | .
Nc1ccc(Nc2nc(-c3cc4ccccc4oc3=O)cs2)cc1 | 144.2 | . | - | - | - | -
CC(=O)c1ccc(NC(=O)Nc2ccncc2)cc1 | - | - | - | - | - | -
COC(=O)Cn1cnc(=O)c(C#N)c1/C=C/N(C)C | - | . | - | - | - | -
O=C(NN=C1C2CC3CC(C2)CC1C3)c1cccc(S(=O)(=O)N2CCOCC2)c1 | - | - | - | - | - | -
COc1ccc(C)cc1N(C(=O)COc1cccc(F)c1)c1nc2ccccc2s1 | - | - | 134 | - | - | -
O=C(O)c1cc([N+](=O)[O-])ccc1NCCCc1ccccc1 | . | . | . | - | . | .
COc1ccc(OCCCSc2ncccn2)cc1 | 142.4 | - | - | - | - | -
O=C(O)CCn1cc(/C=C2\NC(=S)N(c3ccccc3)C2=O)c(-c2ccc(Br)cc2)n1 | - | - | - | - | - | -
CC(=O)Nc1ccc(N=NN2CCOCC2)cc1 | - | - | - | - | - | -
CC(=O)Cn1nnc2sc(-c3ccccc3)cc2c1=O | 146 | - | - | - | - | -
CCOC(=O)c1sc(=NC(=O)c2ccccc2)n(C)c1C | 137.8 | - | - | - | - | -
SMILES | STAT1 activator | Cl transport mod | STAT3 act | HSV augment | STAT1 inh | STAT3 blocker
CCOC(=O)/C(N=Nc1ccc2c(c1)OCO2)=C(\C)O | 137 | - | - | - | - | -
O=C(N/N=C/c1ccc([N+](=O)[O-])o1)c1cn(-c2ccccc2)nc1-c1ccc(Cl)cc1 | - | - | - | - | - | -
CCCS(=O)(=O)N1CCN(C(=O)COc2ccc(OC)cc2)CC1 | - | - | - | - | - | -
Cc1cccc(/N=C/c2sc3ccccc3c2O)n1 | . | . | . | - | . | .
COc1ccc(NC(=O)/C=C/c2ccc(F)cc2)cn1 | 135.8 | - | - | - | - | -
CC(C(=O)O)c1ccc(N2Cc3ccccc3C2=O)cc1 (stereo unspecified) | 144.7 | - | - | - | - | -
Cc1cc(/C=N/NC(=O)c2cccs2)c(C)n1-c1cnccn1 | 147 | . | - | - | - | -
Cc1ccc2nc(C(=O)N3CCc4c([nH]c5ccccc45)C3c3ccccn3)cn2c1 (stereo unspecified) | - | - | - | - | - | -
Cc1sc2c(c1C)c(=O)n(-c1ccc(F)cc1)c(=O)n2CC(=O)NCc1ccco1 | - | . | - | - | - | -
Cc1cccc(/C=C/C(=O)c2cc(Br)ccc(=O)c2O)c1 | - | 10.5 | - | - | - | -
CCOC(=O)c1sc(NC(=O)c2ccc(S(=O)(=O)N(C)C)cc2)cc1C | - | - | - | - | - | -
Cc1csc(NC(=O)Nc2cccc(Cl)c2)n1 | 134 | - | - | - | - | -
CCCCn1c(-c2csc3c2CCC(C)C3)n[nH]c1=S (stereo unspecified) | - | 22.4 | - | - | - | -
COC(=O)C1=NN(C(=O)c2cccc(Br)c2)C(O)(c2ccc(Cl)cc2)C1 (stereo unspecified) | - | 92.3 | - | ? | - | -
CNS(=O)(=O)c1ccc(NCC2COc3ccccc3O2)c([N+](=O)[O-])c1 (stereo unspecified) | - | - | - | - | - | -
CCOP(=O)(c1ccccc1)C(O)c1ccc(Br)cc1 (stereo unspecified) | - | - | - | - | - | -
Oc1c(Br)cc(Br)cc1C=Nc1ccc2c(c1)OCCO2 | - | - | - | - | - | -
CCOC(=O)N1CCN(CC(O)COCc2cc(OC)c(OC)c(OC)c2)CC1 (stereo unspecified) | - | - | - | - | - | -
COc1ccc2c(c1OC)C(=O)N(c1nccs1)C2 | 131.6 | - | - | - | - | -
O=[N+]([O-])c1ccc(N/N=C/c2ccccc2)c(F)c1 | 145.3 | - | - | ? | - | -
CCc1ccc2oc(-c3cc(N)ccc3Cl)nc2c1 | 131 | - | - | - | - | -
COc1ccc(-c2nc(-c3cccnc3)no2)cc1 | . | - | . | - | . | .
O=C(COn1nnc2ccccc21)NCC1CCCCC1 | 129.1 | . | - | - | - | -
CCOC(=O)C(NC(=O)CC)(N1CCc2ccccc2C1)C(F)(F)F (stereo unspecified) | - | - | - | - | - | -
CN(C)CCOC(=O)NCC12CC3CC(CC(C3)C1)C2 | . | - | . | - | . | .
SMILES | STAT1 activator | Cl transport mod | STAT3 act | HSV augment | STAT1 inh | STAT3 blocker
COc1ccc(-c2cn3ccccc3n2)cc1OC | 129.5 | . | 173.3 | - | - | -
O=C(Nc1cccs1)Nc1ccccc1Br | - | - | - | - | - | -
C=CCN1C(=O)C(Cc2ccc(OCC)cc2)S/C1=N\N=C\c1cccs1 (stereo unspecified) | - | - | - | - | - | -
COc1ccc(NC(=O)c2sc(Cl)nc2-c2ccccc2)cc1 | - | - | - | - | - | -
CC1Cc2ccccc2N1C(=O)CSc1nnc2c(n1)[nH]c1ccc(F)cc12 (stereo unspecified) | - | . | - | - | - | -
Cn1cc(/C=N\NC(=O)c2cccs2)c2ccccc21 | 129 | - | - | - | - | -
CCOC(=O)c1sc2nc(CC(=O)OC)nc(NCCN(CC)CC)c2c1C | - | - | - | - | - | -
Cn1c(SCc2nc3ccccc3s2)nnc1-c1cccs1 | - | - | - | - | - | -
CC1CCN(C(=O)CNC(=O)c2cccc(OC(F)F)c2)CC1 | - | - | - | - | - | -

Screening results deposited in PubChem by several laboratories.
